CSC inhib = blocks cancer stem cells. cancer stem cell-like cells viability, luminescence. inhibition, % at 7.5 µM. actives 1.1% (n = 300,000). AID 2717; in the data active = inhibition above about 75%; tested in HMLE shEcad cells
ANO1 activ = activators or potentiators of mouse TMEM16A chloride channel | B-score at 10 µM | actives 0.3% (n = 340,000) | Q8BHY3 | HEK293 TMEM16A/YFP-H148Q/I152L, iodide quench fluorescence; active compounds read low;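 active = fluorescence-ratio B-score plate-corrected deviation score at least 3 library SD below zero, with starting fluorescence score within 5 deviations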;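 note: channel opened by trigger with iodide after compound preincubation; score built on the fluorescence ratio of max minus min over baseline; more negative score means more quench and so TMEM16A activation or potentiation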
Beta apoptosis = beta cell apoptosis inhibition; INS-1E cytokine-induced death, ATP luminescence, 48 h; percent of positive-control rescue, neutral wells zero; protection from apoptosis, % (test concentration not listed); actives 0.8% (n = 300,000); AID 435005;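 active = Every replicate reaches about 75%, or at least half do and their mean reaches it too, limit read from the data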;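 note: 0% = cytokine-treated negative control wells and 100% = positive control rescue; higher means more ATP so stronger rescue from cytokine killing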
MC4R antag cAMP = antagonists of human melanocortin 4 receptor (MC4R); MC4R-expressing cells, MTII-stimulated cAMP, LANCE TR-FRET; inhibition, % at 6.5 µM; P32245; actives 0.48% (n = 360,000);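 active = inhibition above its plate's cutoff, the mean of tested wells on that plate plus 3 SD, cut at about 29% in these data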;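 note: 0% = Melanotan II alone and 100% = Melanotan II plus saturating MCL0020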
Target sequence (P32245 whole entry, looked up): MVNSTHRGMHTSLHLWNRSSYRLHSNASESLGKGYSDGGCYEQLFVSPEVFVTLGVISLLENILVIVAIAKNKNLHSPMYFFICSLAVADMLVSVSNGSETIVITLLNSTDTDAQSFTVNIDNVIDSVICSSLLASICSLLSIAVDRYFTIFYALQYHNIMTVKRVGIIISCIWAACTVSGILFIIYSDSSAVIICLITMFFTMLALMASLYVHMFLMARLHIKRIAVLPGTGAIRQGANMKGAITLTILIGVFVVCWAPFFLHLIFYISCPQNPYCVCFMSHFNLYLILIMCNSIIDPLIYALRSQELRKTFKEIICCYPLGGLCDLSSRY
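System – human MC4R-expressing U2OS cells · Also added – Melanotan II · Dosing – one concentration, 6.5 µM nominal · Timing – 30-min compound, 1-h challenge, 1-h detection, room temperature · Measured by – Eu-cAMP/anti-cAMP TR-FRET, emission 671 nm · Replicates – singlicate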
MC4R barr agon = agonists of human melanocortin 4 receptor (MC4R) beta-arrestin; P32245; U2OS MC4R beta-arrestin complementation, luminescence; percent of melanotan II response, DMSO zero; activation, % at 8.9 µM; actives 0.98% (n = 360,000); AID 540308;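 active = activation above a per-plate cutoff, the mean activation of sample wells on that plate plus 3 SD, cut at about 8% in these data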
TMEM16A inh = mouse TMEM16A channel inhibition, primary screen | Q8BHY3 | normalized B-score (activity score, 25-100; higher = stronger inhibition) at 10 µM | actives 1.2% (n = 310,000) | HEK293 TMEM16A/YFP iodide influx fluorescence, ionomycin;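 active = ratio plate-corrected score three or more library SD toward inhibition, starting fluorescence score within five deviations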;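 note: score derived from kinetic fluorescence span divided by baseline fluorescence per well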
Active calls of the source: *. Rows were chosen to be rich in hits. Some 3.8% of all compounds tested hit in one or more screens of this group.

How did COC(=O)C1=C(C)N(Cc2ccccc2)C(=NCCc2c[nH]c3ccccc23)N[C@H]1c1cccc(C(F)(F)F)c1 do in these assays?
ANO1 activ: inactive; Beta apoptosis: 2; MC4R antag cAMP: 11; MC4R barr agon: 33*

Results for COc1ccc(C(=O)NCc2ccc(-c3nc4ccccc4s3)cc2)cc1 ?
ANO1 activ: inactive; MC4R antag cAMP: 4; MC4R barr agon: 1; TMEM16A inh: inactive

What do the screens show for `COc1ccc(C2C(C#N)=C(N)Oc3c2ccc2cccnc32)cc1OC` (stereo unspecified)?
CSC inhib: 51; ANO1 activ: inactive; Beta apoptosis: 99*; MC4R antag cAMP: -7; MC4R barr agon: -4; TMEM16A inh: inactive

Results for CCn1cc(C(=O)O)c(=O)c2cc(F)c(N/N=C/c3ccccc3[N+](=O)[O-])cc21 ?
CSC inhib: 22; ANO1 activ: inactive; Beta apoptosis: 97*; MC4R antag cAMP: -1; MC4R barr agon: 1; TMEM16A inh: inactive

Results for CC1CCN(Cc2c(C(=O)N/N=C/c3cccc(C(F)(F)F)c3)nnn2-c2nonc2N)CC1 ?
CSC inhib: -20; ANO1 activ: inactive; Beta apoptosis: 10; MC4R antag cAMP: 12; MC4R barr agon: 5; TMEM16A inh: inactive

Results for COC(=O)c1sc(-c2ccc(C(C)(C)C)cc2)cc1NC(=O)c1ccccc1C(=O)O ?
CSC inhib: 26; ANO1 activ: inactive; Beta apoptosis: 3; MC4R antag cAMP: 10; MC4R barr agon: 2; TMEM16A inh: 100*

Results for CCCN(C(=O)C1CC(=O)N(c2ccccc2C(C)CC)C1)C1CCS(=O)(=O)C1 (stereo unspecified) ?
ANO1 activ: inactive; Beta apoptosis: -2; MC4R antag cAMP: 2; MC4R barr agon: -1

How did CCCC(=O)N1CCCC1(C)C(=O)Nc1ccc2cn[nH]c2c1 (stereo unspecified) do in these assays?
MC4R antag cAMP: 5; MC4R barr agon: 1

How did CC(C)(C)OC(=O)C[C@@H]1C/C=C\C[C@H](CC(=O)N(CCO)Cc2ccccc2)C(=O)NCCOC1=O do in these assays?
MC4R antag cAMP: 6; MC4R barr agon: -2

What do the screens show for `COc1ccc(C)cc1NC(=O)CSc1nnc(COc2ccc(Cl)cc2)n1Cc1ccco1`?
CSC inhib: 79*; ANO1 activ: inactive; Beta apoptosis: 4; MC4R antag cAMP: -1; MC4R barr agon: 0; TMEM16A inh: inactive

How did Cc1cc(C)cc(NC(=O)C2CCN(S(=O)(=O)c3ccc4c(c3)NC(=O)C(C)S4)CC2)c1 (stereo unspecified) do in these assays?
CSC inhib: 11; ANO1 activ: inactive; Beta apoptosis: 5; MC4R antag cAMP: 2; MC4R barr agon: -3; TMEM16A inh: inactive

How did Cc1ccn2c(NCc3ccccc3)c(-c3cccs3)nc2c1 do in these assays?
ANO1 activ: inactive; Beta apoptosis: -15; MC4R antag cAMP: 10; MC4R barr agon: 1; TMEM16A inh: inactive

What do the screens show for `COc1ccc(-c2ccc([C@H]3[C@@H]4C=CCC[C@@]4(C)C(=O)N3Cc3ccccc3)c(F)c2)cc1`?
CSC inhib: 54; ANO1 activ: inactive; Beta apoptosis: 85*; MC4R antag cAMP: 7; MC4R barr agon: 0; TMEM16A inh: inactive

Results for O=C1NC(=O)C2(C=C(c3ccccc3)C(O)(c3ccccc3)C2)N1 (stereo unspecified) ?
ANO1 activ: inactive; MC4R antag cAMP: -2; MC4R barr agon: 0

What do the screens show for `CC(=O)c1ccc(-c2ccc([C@H]3[C@@H]4C=CCC[C@@]4(C)C(=O)N3Cc3ccccc3)c(F)c2)cc1`?
CSC inhib: 121*; ANO1 activ: inactive; Beta apoptosis: 22; MC4R antag cAMP: 3; MC4R barr agon: 2; TMEM16A inh: inactive

What do the screens show for `Cc1oc(-c2cccc(Cl)c2)nc1CN1CCC(C(=O)NCCCN2CC(C)CC(C)C2)CC1` (stereo unspecified)?
CSC inhib: -14; ANO1 activ: inactive; Beta apoptosis: 9; MC4R antag cAMP: 2; MC4R barr agon: -2; TMEM16A inh: inactive

How did CCOC(=O)c1ccc(NC(=O)CCc2nc(-c3ccc(Cl)cc3)no2)cc1 do in these assays?
CSC inhib: 11; ANO1 activ: inactive; Beta apoptosis: -4; MC4R antag cAMP: 5; MC4R barr agon: 2; TMEM16A inh: inactive

What do the screens show for `Cc1ccc(-c2ccc([C@H]3[C@@H]4C=CCC[C@@]4(C)C(=O)N3Cc3ccccc3)c(F)c2)cc1`?
CSC inhib: 96*; ANO1 activ: inactive; Beta apoptosis: 5; MC4R antag cAMP: 5; MC4R barr agon: 0; TMEM16A inh: inactive

Screening results as filed in PubChem.
